How the values were obtained:
Format in all cases: functional, cell-based
[1] = tested on: HeLa; experiment: Antiproliferative activity against human HeLa cells measured after 48 hrs by MTT assay
Outline: (§1)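 Cells grown to log phase in RPMI 1640 with 10% FBS, seeded at 3 × 10⁴ cells/mL, and preincubated 24 h at 37 °C, 5% CO₂. Compounds were added at pre-set concentrations to 6 wells each, with doxorubicin as reference, and exposed for 48 h. MTT was then added and absorbance read at 570 nm.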

[2] = tested on: SGC-7901; experiment: Antiproliferative activity against human SGC-7901 cells measured after 48 hrs by MTT assay; conditions: SGC-7901, 48 h; outline: as §1
[3] = tested on: SMMC-7721; experiment: Antiproliferative activity against human SMMC-7721 cells measured after 48 hrs by MTT assay; conditions: SMMC-7721, 48 h; outline: as §1
[4] = tested on: HepG2; experiment: Antiproliferative activity against human HepG2 cells measured after 48 hrs by MTT assay; conditions: HepG2, 48 h; outline: as §1

IC50 [1] [µM] | IC50 [2] [µM] | IC50 [3] [µM] | IC50 [4] [µM] | Structure (SMILES)
50.2 | 48.1 | – | – | COc1ccc(C(=O)c2ccc([N+](=O)[O-])cc2)cc1OCC(=O)OC[C@@H]1C=C[C@H](n2cc(C)c(=O)[nH]c2=O)O1
45.8 | – | 40.6 | – | COc1ccc(C(=O)c2ccccc2Cl)cc1OCC(=O)OC[C@@H]1C=C[C@H](n2cc(C)c(=O)[nH]c2=O)O1
12.8 | 23.4 | 21.2 | 15 | COc1ccc(C(=O)c2cc(OC)c(OC)c(OC)c2)cc1OCC(=O)OC[C@@H]1C=C[C@H](n2cc(C)c(=O)[nH]c2=O)O1
28.6 | 31.4 | 20.1 | 28.6 | COc1cc(OC)c(C(=O)c2ccc(OC)c(OCC(=O)OC[C@@H]3C=C[C@H](n4cc(C)c(=O)[nH]c4=O)O3)c2)cc1OC
30.2 | – | 32.3 | – | COc1ccc(C(=O)c2ccccc2OC)cc1OCC(=O)OC[C@@H]1C=C[C@H](n2cc(C)c(=O)[nH]c2=O)O1
3.99 | 3.41 | 1.95 | – | COc1cccc2c1C(=O)c1c(O)c3c(c(O)c1C2=O)C[C@@](O)(C(=O)CO)C[C@@H]3O[C@H]1C[C@H](N)[C@H](O)[C@H](C)O1 [DOXORUBICIN]
36.3 | 29.1 | 40.3 | 38 | COc1ccc(C(=O)c2ccc(F)cc2)cc1OCC(=O)OC[C@@H]1C=C[C@H](n2cc(C)c(=O)[nH]c2=O)O1
